According to ChEMBL document CHEMBL1137684, “Examination of growth inhibitory properties of synthetic chalcones for which antibacterial activity was predicted” (2009):
≈ marks a conversion by molar mass, not a printed value. Each block holds one compound with its values, some of them ahead of it. Calls of active or inactive are those of the source. No rule for the calls is given here.

Key:
Escherichia coli = experiment: Antibacterial activity against Escherichia coli WF+; type: functional, organism-based
Staphylococcus aureus [1] = experiment: Antibacterial activity against Staphylococcus aureus Rosenbach 209 after 24 hrs by serial dilution method; type: functional; conditions: Rosenbach 209, 24 h
In short: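 Serial dilution of each chalcone in meat-peptone broth in tubes. Each tube was inoculated with bacterial suspension at 10⁵ cells/ml and incubated at 37 °C for 24 h. MIC was the lowest dilution with no visible growth compared with inoculated drug-free broth.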

Staphylococcus aureus [2] = experiment: Antibacterial activity against Staphylococcus aureus Rosenbach 209 after 48 hrs by agar well diffusion method; type: functional
In short: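 Agar-well diffusion on meat-peptone agar. Read-out was the diameter of the inhibition zone, with ≥15 mm taken as active. Pure solvent served as the control.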

SMILES: COc1cccc(/C=C/C(=O)c2ccc(Cl)cc2)c1O
Activity (Escherichia coli): inactive | MIC (Staphylococcus aureus [1]): 250 µg/mL (≈ 866 µM) | diameter of the inhibition zone (DIZ) (Staphylococcus aureus [2]): 0 mm

SMILES: O=C(/C=C/c1ccc(Cl)cc1)c1ccc(Cl)cc1 [4',4-DICHLOROCHALCONE]
Activity (Escherichia coli): inactive | MIC (Staphylococcus aureus [1]): 500 µg/mL (≈ 1800 µM) | diameter of the inhibition zone (DIZ) (Staphylococcus aureus [2]): 0 mm

SMILES: CC(=O)Nc1ccc(/C=C/C(=O)c2ccc(Cl)cc2)cc1
Activity (Escherichia coli): inactive | MIC (Staphylococcus aureus [1]): 500 µg/mL (≈ 1670 µM) | diameter of the inhibition zone (DIZ) (Staphylococcus aureus [2]): 0 mm

SMILES: O=C(/C=C/c1ccc(Cl)cc1)/C=C/c1ccc(Cl)cc1
Activity (Escherichia coli): inactive | MIC (Staphylococcus aureus [1]): 250 µg/mL (≈ 825 µM) | diameter of the inhibition zone (DIZ) (Staphylococcus aureus [2]): 0 mm

SMILES: N#Cc1ccc(/C=C/C(=O)c2ccc(Cl)cc2)cc1
Activity (Escherichia coli): inactive | MIC (Staphylococcus aureus [1]): 250 µg/mL (≈ 934 µM) | diameter of the inhibition zone (DIZ) (Staphylococcus aureus [2]): 21 mm

SMILES: COc1cc(C(=O)/C=C/c2ccc(NC(C)=O)cc2)cc(OC)c1OC
Activity (Escherichia coli): inactive | MIC (Staphylococcus aureus [1]): 500 µg/mL (≈ 1410 µM) | diameter of the inhibition zone (DIZ) (Staphylococcus aureus [2]): 0 mm

SMILES: COc1cc(/C=C/C(=O)c2cc(OC)c(OC)c(OC)c2)ccc1O
Activity (Escherichia coli): inactive | MIC (Staphylococcus aureus [1]): 500 µg/mL (≈ 1450 µM) | diameter of the inhibition zone (DIZ) (Staphylococcus aureus [2]): 0 mm

SMILES: COc1cc(C(=O)/C=C/c2cccc(O)c2)cc(OC)c1OC
Activity (Escherichia coli): inactive | MIC (Staphylococcus aureus [1]): 500 µg/mL (≈ 1590 µM) | diameter of the inhibition zone (DIZ) (Staphylococcus aureus [2]): 0 mm

SMILES: COc1cc(C(=O)/C=C/c2ccccc2O)cc(OC)c1OC
Activity (Escherichia coli): inactive | MIC (Staphylococcus aureus [1]): 500 µg/mL (≈ 1590 µM) | diameter of the inhibition zone (DIZ) (Staphylococcus aureus [2]): 0 mm

SMILES: COc1cc(C(=O)/C=C/c2ccc(C#N)cc2)cc(OC)c1OC
Activity (Escherichia coli): inactive | MIC (Staphylococcus aureus [1]): 62.5 µg/mL (≈ 193 µM) | diameter of the inhibition zone (DIZ) (Staphylococcus aureus [2]): 0 mm

SMILES: O=C(/C=C/c1cc([N+](=O)[O-])ccc1O)c1ccc(Cl)cc1
Activity (Escherichia coli): inactive | MIC (Staphylococcus aureus [1]): 500 µg/mL (≈ 1650 µM) | diameter of the inhibition zone (DIZ) (Staphylococcus aureus [2]): 0 mm

SMILES: COc1cc(C(=O)/C=C/c2ccc([N+](=O)[O-])cc2)cc(OC)c1OC
Activity (Escherichia coli): inactive | MIC (Staphylococcus aureus [1]): 62.5 µg/mL (≈ 182 µM) | diameter of the inhibition zone (DIZ) (Staphylococcus aureus [2]): 0 mm

SMILES: O=C(/C=C/C=C/c1ccccc1)/C=C/C=C/c1ccccc1
Activity (Escherichia coli): inactive | MIC (Staphylococcus aureus [1]): 500 µg/mL (≈ 1750 µM) | diameter of the inhibition zone (DIZ) (Staphylococcus aureus [2]): 0 mm

SMILES: COc1ccc(/C=C/C(=O)c2cc(OC)c(OC)c(OC)c2)cc1
Activity (Escherichia coli): inactive | MIC (Staphylococcus aureus [1]): 500 µg/mL (≈ 1520 µM) | diameter of the inhibition zone (DIZ) (Staphylococcus aureus [2]): 0 mm

SMILES: O=C(/C=C/c1ccc([N+](=O)[O-])cc1)c1ccc(Cl)cc1
Activity (Escherichia coli): inactive | MIC (Staphylococcus aureus [1]): 250 µg/mL (≈ 869 µM) | diameter of the inhibition zone (DIZ) (Staphylococcus aureus [2]): 17 mm

SMILES: COc1cc(/C=C/C(=O)/C=C/c2cc(OC)c(OC)c(OC)c2)cc(OC)c1OC
Activity (Escherichia coli): inactive | MIC (Staphylococcus aureus [1]): 250 µg/mL (≈ 603 µM) | diameter of the inhibition zone (DIZ) (Staphylococcus aureus [2]): 0 mm

SMILES: COc1cc(C(=O)/C=C/c2ccc(C)cc2)cc(OC)c1OC
Activity (Escherichia coli): inactive | MIC (Staphylococcus aureus [1]): 500 µg/mL (≈ 1600 µM) | diameter of the inhibition zone (DIZ) (Staphylococcus aureus [2]): 0 mm

SMILES: COc1cc(C(=O)/C=C/c2ccccc2)cc(OC)c1OC
Activity (Escherichia coli): inactive | MIC (Staphylococcus aureus [1]): 250 µg/mL (≈ 838 µM) | diameter of the inhibition zone (DIZ) (Staphylococcus aureus [2]): 0 mm

SMILES: COc1cc(C(=O)/C=C/c2ccc(N(C)C)cc2)cc(OC)c1OC
Activity (Escherichia coli): inactive | MIC (Staphylococcus aureus [1]): 500 µg/mL (≈ 1460 µM) | diameter of the inhibition zone (DIZ) (Staphylococcus aureus [2]): 0 mm

SMILES: COc1ccc(/C=C/C(=O)c2cc(OC)c(OC)c(OC)c2)cc1O
Activity (Escherichia coli): inactive | MIC (Staphylococcus aureus [1]): 500 µg/mL (≈ 1450 µM) | diameter of the inhibition zone (DIZ) (Staphylococcus aureus [2]): 0 mm

SMILES: COc1cc(C(=O)/C=C/c2ccc(O)cc2)cc(OC)c1OC
Activity (Escherichia coli): inactive | MIC (Staphylococcus aureus [1]): 500 µg/mL (≈ 1590 µM) | diameter of the inhibition zone (DIZ) (Staphylococcus aureus [2]): 0 mm

SMILES: CN(C)c1ccc(/C=C/C(=O)c2ccc(Cl)cc2)cc1
Activity (Escherichia coli): inactive | MIC (Staphylococcus aureus [1]): 500 µg/mL (≈ 1750 µM) | diameter of the inhibition zone (DIZ) (Staphylococcus aureus [2]): 0 mm

SMILES: COc1cc(C(=O)/C=C/c2ccc(Cl)cc2)cc(OC)c1OC
Activity (Escherichia coli): inactive | MIC (Staphylococcus aureus [1]): 62.5 µg/mL (≈ 188 µM) | diameter of the inhibition zone (DIZ) (Staphylococcus aureus [2]): 0 mm

SMILES: COc1ccc(/C=C/C(=O)c2ccc(Cl)cc2)cc1
Activity (Escherichia coli): inactive | MIC (Staphylococcus aureus [1]): 500 µg/mL (≈ 1830 µM) | diameter of the inhibition zone (DIZ) (Staphylococcus aureus [2]): 0 mm

SMILES: COc1cc(/C=C/C(=O)c2ccc(Cl)cc2)cc(OC)c1O
Activity (Escherichia coli): inactive | MIC (Staphylococcus aureus [1]): 500 µg/mL (≈ 1570 µM) | diameter of the inhibition zone (DIZ) (Staphylococcus aureus [2]): 19 mm

SMILES: COc1cc(C(=O)/C=C/C=C/c2ccccc2)cc(OC)c1OC
Activity (Escherichia coli): inactive | MIC (Staphylococcus aureus [1]): 500 µg/mL (≈ 1540 µM) | diameter of the inhibition zone (DIZ) (Staphylococcus aureus [2]): 19 mm

SMILES: Cc1ccc(/C=C/C(=O)c2ccc(Cl)cc2)cc1
Activity (Escherichia coli): inactive | MIC (Staphylococcus aureus [1]): 500 µg/mL (≈ 1950 µM) | diameter of the inhibition zone (DIZ) (Staphylococcus aureus [2]): 0 mm

Continued, in another order:

MIC (Staphylococcus aureus [1]): 125 µg/mL (≈ 600 µM)
SMILES: O=C(/C=C/c1ccccc1)c1ccccc1 [CHALCONE]
Activity (Escherichia coli): inactive | diameter of the inhibition zone (DIZ) (Staphylococcus aureus [2]): 29 mm

MIC (Staphylococcus aureus [1]): 500 µg/mL (≈ 1970 µM)
SMILES: COc1cc(/C=C/C(=O)c2ccccc2)ccc1O
Activity (Escherichia coli): inactive | diameter of the inhibition zone (DIZ) (Staphylococcus aureus [2]): 0 mm

MIC (Staphylococcus aureus [1]): 500 µg/mL (≈ 2060 µM)
SMILES: O=C(/C=C/c1ccccc1)c1ccc(Cl)cc1
Activity (Escherichia coli): inactive | diameter of the inhibition zone (DIZ) (Staphylococcus aureus [2]): 0 mm

MIC (Staphylococcus aureus [1]): 500 µg/mL (≈ 1990 µM)
SMILES: CN(C)c1ccc(/C=C/C(=O)c2ccccc2)cc1
Activity (Escherichia coli): inactive | diameter of the inhibition zone (DIZ) (Staphylococcus aureus [2]): 0 mm

MIC (Staphylococcus aureus [1]): 125 µg/mL (≈ 455 µM)
SMILES: O=C(/C=C/c1ccc(O)c(O)c1)c1ccc(Cl)cc1
Activity (Escherichia coli): inactive | diameter of the inhibition zone (DIZ) (Staphylococcus aureus [2]): 19 mm

MIC (Staphylococcus aureus [1]): 500 µg/mL (≈ 2130 µM)
SMILES: O=C(/C=C/C=C/c1ccccc1)c1ccccc1
Activity (Escherichia coli): inactive | diameter of the inhibition zone (DIZ) (Staphylococcus aureus [2]): 0 mm

MIC (Staphylococcus aureus [1]): 125 µg/mL (≈ 520 µM)
SMILES: O=C(/C=C/c1ccc(O)c(O)c1)c1ccccc1
Activity (Escherichia coli): inactive | diameter of the inhibition zone (DIZ) (Staphylococcus aureus [2]): 21 mm

MIC (Staphylococcus aureus [1]): 500 µg/mL (≈ 2060 µM)
SMILES: O=C(/C=C/c1ccc(Cl)cc1)c1ccccc1 [4-CHLORO CHALCONE]
Activity (Escherichia coli): inactive | diameter of the inhibition zone (DIZ) (Staphylococcus aureus [2]): 0 mm

MIC (Staphylococcus aureus [1]): 125 µg/mL (≈ 492 µM)
SMILES: COc1cccc(/C=C/C(=O)c2ccccc2)c1O
Activity (Escherichia coli): inactive | diameter of the inhibition zone (DIZ) (Staphylococcus aureus [2]): 19 mm

MIC (Staphylococcus aureus [1]): 125 µg/mL (≈ 483 µM)
SMILES: O=C(/C=C/c1ccccc1O)c1ccc(Cl)cc1
Activity (Escherichia coli): inactive | diameter of the inhibition zone (DIZ) (Staphylococcus aureus [2]): 20 mm

MIC (Staphylococcus aureus [1]): 500 µg/mL (≈ 1880 µM)
SMILES: CC(=O)Nc1ccc(/C=C/C(=O)c2ccccc2)cc1
Activity (Escherichia coli): inactive | diameter of the inhibition zone (DIZ) (Staphylococcus aureus [2]): 0 mm

MIC (Staphylococcus aureus [1]): 125 µg/mL (≈ 557 µM)
SMILES: O=C(/C=C/c1ccc(O)cc1)c1ccccc1 [4-HYDROXYCHALCONE]
Activity (Escherichia coli): inactive | diameter of the inhibition zone (DIZ) (Staphylococcus aureus [2]): 19 mm

MIC (Staphylococcus aureus [1]): 250 µg/mL (≈ 1110 µM)
SMILES: O=C(/C=C/c1cccc(O)c1)c1ccccc1 [3-HYDROXY CHALCONE]
Activity (Escherichia coli): inactive | diameter of the inhibition zone (DIZ) (Staphylococcus aureus [2]): 20 mm

MIC (Staphylococcus aureus [1]): 125 µg/mL (≈ 483 µM)
SMILES: O=C(/C=C/c1cccc(O)c1)c1ccc(Cl)cc1
Activity (Escherichia coli): inactive | diameter of the inhibition zone (DIZ) (Staphylococcus aureus [2]): 25 mm

MIC (Staphylococcus aureus [1]): 500 µg/mL (≈ 2250 µM)
SMILES: Cc1ccc(/C=C/C(=O)c2ccccc2)cc1
Activity (Escherichia coli): inactive | diameter of the inhibition zone (DIZ) (Staphylococcus aureus [2]): 0 mm

MIC (Staphylococcus aureus [1]): 250 µg/mL (≈ 866 µM)
SMILES: COc1cc(/C=C/C(=O)c2ccc(Cl)cc2)ccc1O
Activity (Escherichia coli): inactive | diameter of the inhibition zone (DIZ) (Staphylococcus aureus [2]): 21 mm

MIC (Staphylococcus aureus [1]): 125 µg/mL (≈ 483 µM)
SMILES: O=C(/C=C/c1ccc(O)cc1)c1ccc(Cl)cc1
Activity (Escherichia coli): inactive | diameter of the inhibition zone (DIZ) (Staphylococcus aureus [2]): 31 mm

MIC (Staphylococcus aureus [1]): 500 µg/mL (≈ 2100 µM)
SMILES: COc1ccc(/C=C/C(=O)c2ccccc2)cc1 [4-METHOXY CHALCONE]
Activity (Escherichia coli): inactive | diameter of the inhibition zone (DIZ) (Staphylococcus aureus [2]): 0 mm

MIC (Staphylococcus aureus [1]): 250 µg/mL (≈ 983 µM)
SMILES: COc1ccc(/C=C/C(=O)c2ccccc2)cc1O
Activity (Escherichia coli): inactive | diameter of the inhibition zone (DIZ) (Staphylococcus aureus [2]): 0 mm

MIC (Staphylococcus aureus [1]): 500 µg/mL (≈ 1860 µM)
SMILES: O=C(/C=C/C=C/c1ccccc1)c1ccc(Cl)cc1
Activity (Escherichia coli): inactive | diameter of the inhibition zone (DIZ) (Staphylococcus aureus [2]): 0 mm

MIC (Staphylococcus aureus [1]): 250 µg/mL (≈ 987 µM)
SMILES: O=C(/C=C/c1ccc([N+](=O)[O-])cc1)c1ccccc1
Activity (Escherichia coli): inactive | diameter of the inhibition zone (DIZ) (Staphylococcus aureus [2]): 17 mm

MIC (Staphylococcus aureus [1]): 62.5 µg/mL (≈ 279 µM)
SMILES: O=C(/C=C/c1ccccc1O)c1ccccc1
Activity (Escherichia coli): inactive | diameter of the inhibition zone (DIZ) (Staphylococcus aureus [2]): 22 mm

MIC (Staphylococcus aureus [1]): 500 µg/mL (≈ 2140 µM)
SMILES: N#Cc1ccc(/C=C/C(=O)c2ccccc2)cc1
Activity (Escherichia coli): inactive | diameter of the inhibition zone (DIZ) (Staphylococcus aureus [2]): 16 mm

MIC (Staphylococcus aureus [1]): 62.5 µg/mL (≈ 216 µM)
SMILES: COc1ccc(/C=C/C(=O)c2ccc(Cl)cc2)cc1O
Activity (Escherichia coli): inactive | diameter of the inhibition zone (DIZ) (Staphylococcus aureus [2]): 0 mm
